Measurements taken from ChEMBL document CHEMBL3259614, “Design, synthesis, and structure-activity relationship studies of novel fused heterocycles-linked triazoles with good activity and water solubility” (J Med Chem, 2014).
Converted amounts (≈) assume the structure as drawn.

Assays:
Type in all cases: functional
Nakaseomyces glabratus = assay: Antimicrobial activity against Candida glabrata 537 after 24 hrs by serial dilution method; settings: Nakaseomyces glabratus, 537, 24 h
Summary of the method: (§1)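 Broth serial dilution MIC in 96-well plates following NCCLS/CLSI methods. Compounds were dissolved in DMSO and serially diluted in growth medium, with incubation at 35 °C. […] C. parapsilosis 22019 served as the quality-control strain in each assay.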

Candida parapsilosis = assay: Antimicrobial activity against Candida parapsilosis 22019 after 24 hrs by serial dilution method; settings: Lodderomyces parapsilosis, 22019, 24 h; summary of the method: as §1
Candida albicans [1] = assay: Antimicrobial activity against Candida albicans Y0109 after 24 hrs by serial dilution method; settings: Y0109, 24 h; summary of the method: as §1
Aspergillus fumigatus = assay: Antimicrobial activity against Aspergillus fumigatus 7544 after 48 hrs by serial dilution method; settings: Aspergillus fumigatus, 7544, 48 h; summary of the method: as §1
Candida albicans [2] = assay: Antimicrobial activity against Candida albicans SC5314 after 24 hrs by serial dilution method; settings: SC5314, 24 h; summary of the method: as §1
Cryptococcus neoformans = assay: Antimicrobial activity against Cryptococcus neoformans 32609 after 72 hrs by serial dilution method; settings: Cryptococcus neoformans, 32609, 72 h; summary of the method: as §1

| MIC (Nakaseomyces glabratus) | MIC (Candida parapsilosis) | MIC (Candida albicans [1]) | MIC (Aspergillus fumigatus) | MIC (Candida albicans [2]) | MIC (Cryptococcus neoformans) | Compound |
| --- | --- | --- | --- | --- | --- | --- |
| 0.25 µg/mL (≈ 0.565 µM) | 0.25 µg/mL (≈ 0.565 µM) | 0.25 µg/mL (≈ 0.565 µM) | > 64 µg/mL | 0.25 µg/mL (≈ 0.565 µM) | 1 µg/mL (≈ 2.26 µM) | C[C@@H](N1CCn2cc(C(F)(F)F)nc2C1)[C@](O)(Cn1cncn1)c1ccc(F)cc1F |
| 0.25 µg/mL (≈ 0.581 µM) | 0.25 µg/mL (≈ 0.581 µM) | 0.125 µg/mL (≈ 0.29 µM) | > 64 µg/mL | 0.25 µg/mL (≈ 0.581 µM) | 0.25 µg/mL (≈ 0.581 µM) | C[C@@H](N1CCn2cc(C(C)(C)C)nc2C1)[C@](O)(Cn1cncn1)c1ccc(F)cc1F |
| 0.125 µg/mL (≈ 0.26 µM) | 0.125 µg/mL (≈ 0.26 µM) | 0.0625 µg/mL (≈ 0.13 µM) | 32 µg/mL (≈ 66.6 µM) | 0.0625 µg/mL (≈ 0.13 µM) | 0.125 µg/mL (≈ 0.26 µM) | COc1ccc(-c2cn3c(n2)CN([C@H](C)[C@](O)(Cn2cncn2)c2ccc(F)cc2F)CC3)cc1 |
| 0.125 µg/mL (≈ 0.267 µM) | 0.125 µg/mL (≈ 0.267 µM) | 0.125 µg/mL (≈ 0.267 µM) | 32 µg/mL (≈ 68.3 µM) | 0.125 µg/mL (≈ 0.267 µM) | 0.125 µg/mL (≈ 0.267 µM) | C[C@@H](N1CCn2cc(-c3ccc(F)cc3)nc2C1)[C@](O)(Cn1cncn1)c1ccc(F)cc1F |
| 0.25 µg/mL (≈ 0.482 µM) | 0.25 µg/mL (≈ 0.482 µM) | 0.25 µg/mL (≈ 0.482 µM) | 32 µg/mL (≈ 61.7 µM) | 0.125 µg/mL (≈ 0.241 µM) | 0.125 µg/mL (≈ 0.241 µM) | C[C@@H](N1CCn2cc(-c3ccc(C(F)(F)F)cc3)nc2C1)[C@](O)(Cn1cncn1)c1ccc(F)cc1F |
| 0.125 µg/mL (≈ 0.257 µM) | 0.125 µg/mL (≈ 0.257 µM) | 0.125 µg/mL (≈ 0.257 µM) | 32 µg/mL (≈ 65.8 µM) | 0.125 µg/mL (≈ 0.257 µM) | 0.125 µg/mL (≈ 0.257 µM) | C[C@@H](N1CCn2cc(-c3ccc(F)cc3F)nc2C1)[C@](O)(Cn1cncn1)c1ccc(F)cc1F |
| 0.125 µg/mL (≈ 0.269 µM) | 0.125 µg/mL (≈ 0.269 µM) | 0.0625 µg/mL (≈ 0.135 µM) | 32 µg/mL (≈ 68.9 µM) | 0.0625 µg/mL (≈ 0.135 µM) | 0.125 µg/mL (≈ 0.269 µM) | Cc1ccc(-c2cn3c(n2)CN([C@H](C)[C@](O)(Cn2cncn2)c2ccc(F)cc2F)CC3)cc1 |
| 0.125 µg/mL (≈ 0.26 µM) | 0.125 µg/mL (≈ 0.26 µM) | 0.0625 µg/mL (≈ 0.13 µM) | 32 µg/mL (≈ 66.6 µM) | 0.0625 µg/mL (≈ 0.13 µM) | 0.0625 µg/mL (≈ 0.13 µM) | COc1cccc(-c2cn3c(n2)CN([C@H](C)[C@](O)(Cn2cncn2)c2ccc(F)cc2F)CC3)c1 |
| 0.25 µg/mL (≈ 0.534 µM) | 0.125 µg/mL (≈ 0.267 µM) | 0.25 µg/mL (≈ 0.534 µM) | 64 µg/mL (≈ 137 µM) | 0.125 µg/mL (≈ 0.267 µM) | 0.25 µg/mL (≈ 0.534 µM) | C[C@@H](N1CCn2cc(-c3cccc(F)c3)nc2C1)[C@](O)(Cn1cncn1)c1ccc(F)cc1F |
| 0.25 µg/mL (≈ 0.482 µM) | 0.125 µg/mL (≈ 0.241 µM) | 0.5 µg/mL (≈ 0.964 µM) | 64 µg/mL (≈ 123 µM) | 0.125 µg/mL (≈ 0.241 µM) | 0.25 µg/mL (≈ 0.482 µM) | C[C@@H](N1CCn2cc(-c3cccc(C(F)(F)F)c3)nc2C1)[C@](O)(Cn1cncn1)c1ccc(F)cc1F |
| 0.125 µg/mL (≈ 0.266 µM) | 0.125 µg/mL (≈ 0.266 µM) | 0.125 µg/mL (≈ 0.266 µM) | 32 µg/mL (≈ 68.2 µM) | 0.25 µg/mL (≈ 0.533 µM) | 0.125 µg/mL (≈ 0.266 µM) | C[C@@H](N1CCn2nc(-c3ccc(F)cc3)nc2C1)[C@](O)(Cn1cncn1)c1ccc(F)cc1F |
| 1 µg/mL (≈ 1.89 µM) | 0.5 µg/mL (≈ 0.943 µM) | 0.125 µg/mL (≈ 0.236 µM) | 16 µg/mL (≈ 30.2 µM) | 0.25 µg/mL (≈ 0.471 µM) | 1 µg/mL (≈ 1.89 µM) | C[C@@H](N1CCn2nc(-c3cccc(Br)c3)nc2C1)[C@](O)(Cn1cncn1)c1ccc(F)cc1F |

The remaining lines, values behind:

| Compound | MIC (Nakaseomyces glabratus) | MIC (Candida parapsilosis) | MIC (Candida albicans [1]) | MIC (Aspergillus fumigatus) | MIC (Candida albicans [2]) | MIC (Cryptococcus neoformans) |
| --- | --- | --- | --- | --- | --- | --- |
| C[C@@H](N1CCn2nncc2C1)[C@](O)(Cn1cncn1)c1ccc(F)cc1F | 0.5 µg/mL (≈ 1.33 µM) | 0.25 µg/mL (≈ 0.666 µM) | 0.125 µg/mL (≈ 0.333 µM) | 16 µg/mL (≈ 42.6 µM) | 0.0625 µg/mL (≈ 0.166 µM) | 0.25 µg/mL (≈ 0.666 µM) |
| C[C@@H](N1CCn2nnc(Cl)c2C1)[C@](O)(Cn1cncn1)c1ccc(F)cc1F | 0.25 µg/mL (≈ 0.61 µM) | 0.125 µg/mL (≈ 0.305 µM) | 0.0625 µg/mL (≈ 0.153 µM) | 8 µg/mL (≈ 19.5 µM) | ≤ 0.0312 µg/mL | ≤ 0.0625 µg/mL |
| Cc1nnn2c1CN([C@H](C)[C@](O)(Cn1cncn1)c1ccc(F)cc1F)CC2 | 0.5 µg/mL (≈ 1.28 µM) | 0.5 µg/mL (≈ 1.28 µM) | 0.5 µg/mL (≈ 1.28 µM) | 16 µg/mL (≈ 41.1 µM) | 0.25 µg/mL (≈ 0.642 µM) | 4 µg/mL (≈ 10.3 µM) |
| C[C@@H](N1CCn2nnc(C(=O)N(C)C)c2C1)[C@](O)(Cn1cncn1)c1ccc(F)cc1F | 8 µg/mL (≈ 17.9 µM) | 1 µg/mL (≈ 2.24 µM) | 1 µg/mL (≈ 2.24 µM) | > 16 µg/mL | 0.5 µg/mL (≈ 1.12 µM) | 16 µg/mL (≈ 35.8 µM) |
| C[C@@H](N1CCn2nnc(-c3ccccc3)c2C1)[C@](O)(Cn1cncn1)c1ccc(F)cc1F | 8 µg/mL (≈ 17.7 µM) | 4 µg/mL (≈ 8.86 µM) | 2 µg/mL (≈ 4.43 µM) | > 16 µg/mL | 1 µg/mL (≈ 2.21 µM) | 8 µg/mL (≈ 17.7 µM) |
| C[C@@H](N1CCn2nnc(-c3cccnc3)c2C1)[C@](O)(Cn1cncn1)c1ccc(F)cc1F | 8 µg/mL (≈ 17.7 µM) | 8 µg/mL (≈ 17.7 µM) | 4 µg/mL (≈ 8.84 µM) | 8 µg/mL (≈ 17.7 µM) | 2 µg/mL (≈ 4.42 µM) | 4 µg/mL (≈ 8.84 µM) |
| C[C@@H](N1CCn2nnc(-c3ccncc3)c2C1)[C@](O)(Cn1cncn1)c1ccc(F)cc1F | 8 µg/mL (≈ 17.7 µM) | 4 µg/mL (≈ 8.84 µM) | 4 µg/mL (≈ 8.84 µM) | > 16 µg/mL | 1 µg/mL (≈ 2.21 µM) | 16 µg/mL (≈ 35.4 µM) |
| C[C@@H](N1CCn2nnc(-c3cncnc3)c2C1)[C@](O)(Cn1cncn1)c1ccc(F)cc1F | 8 µg/mL (≈ 17.6 µM) | 8 µg/mL (≈ 17.6 µM) | 2 µg/mL (≈ 4.41 µM) | > 16 µg/mL | 1 µg/mL (≈ 2.21 µM) | 8 µg/mL (≈ 17.6 µM) |
| C[C@@H](N1CCn2nnc(-c3ccc(C#N)nc3)c2C1)[C@](O)(Cn1cncn1)c1ccc(F)cc1F | 4 µg/mL (≈ 8.38 µM) | 4 µg/mL (≈ 8.38 µM) | 4 µg/mL (≈ 8.38 µM) | > 16 µg/mL | 2 µg/mL (≈ 4.19 µM) | 16 µg/mL (≈ 33.5 µM) |
| CCOC(=O)c1cn2c(n1)CN([C@H](C)[C@](O)(Cn1cncn1)c1ccc(F)cc1F)CC2 | 1 µg/mL (≈ 2.24 µM) | 0.5 µg/mL (≈ 1.12 µM) | 0.5 µg/mL (≈ 1.12 µM) | > 64 µg/mL | 0.5 µg/mL (≈ 1.12 µM) | 2 µg/mL (≈ 4.48 µM) |
| C[C@@H](N1CCn2ncnc2C1)[C@](O)(Cn1cncn1)c1ccc(F)cc1F | 0.5 µg/mL (≈ 1.33 µM) | 0.25 µg/mL (≈ 0.666 µM) | 0.25 µg/mL (≈ 0.666 µM) | 16 µg/mL (≈ 42.6 µM) | 0.25 µg/mL (≈ 0.666 µM) | 0.5 µg/mL (≈ 1.33 µM) |
| C[C@@H](N1CCn2nc(C(F)(F)F)nc2C1)[C@](O)(Cn1cncn1)c1ccc(F)cc1F | 1 µg/mL (≈ 2.26 µM) | 0.5 µg/mL (≈ 1.13 µM) | 0.5 µg/mL (≈ 1.13 µM) | 32 µg/mL (≈ 72.2 µM) | 0.25 µg/mL (≈ 0.564 µM) | 0.5 µg/mL (≈ 1.13 µM) |
| C[C@@H](N1CCn2nc(-c3ccc(C#N)cc3)nc2C1)[C@](O)(Cn1cncn1)c1ccc(F)cc1F | 0.125 µg/mL (≈ 0.262 µM) | 0.5 µg/mL (≈ 1.05 µM) | 0.125 µg/mL (≈ 0.262 µM) | 64 µg/mL (≈ 134 µM) | 0.125 µg/mL (≈ 0.262 µM) | 0.125 µg/mL (≈ 0.262 µM) |
| Cc1cccc(-c2nc3n(n2)CCN([C@H](C)[C@](O)(Cn2cncn2)c2ccc(F)cc2F)C3)c1 | 0.125 µg/mL (≈ 0.269 µM) | 0.25 µg/mL (≈ 0.537 µM) | 0.125 µg/mL (≈ 0.269 µM) | 32 µg/mL (≈ 68.7 µM) | 0.0625 µg/mL (≈ 0.134 µM) | 0.125 µg/mL (≈ 0.269 µM) |
| C[C@@H](N1CCn2nc(-c3ccc(Br)cc3)nc2C1)[C@](O)(Cn1cncn1)c1ccc(F)cc1F | 0.5 µg/mL (≈ 0.943 µM) | 0.5 µg/mL (≈ 0.943 µM) | 0.125 µg/mL (≈ 0.236 µM) | 16 µg/mL (≈ 30.2 µM) | 0.25 µg/mL (≈ 0.471 µM) | 0.25 µg/mL (≈ 0.471 µM) |
| C[C@@H](N1CCn2nc(-c3ccc(Cl)cc3)nc2C1)[C@](O)(Cn1cncn1)c1ccc(F)cc1F | 0.5 µg/mL (≈ 1.03 µM) | 0.5 µg/mL (≈ 1.03 µM) | 0.125 µg/mL (≈ 0.257 µM) | 16 µg/mL (≈ 32.9 µM) | 0.25 µg/mL (≈ 0.514 µM) | 0.125 µg/mL (≈ 0.257 µM) |
| C[C@@H](N1CCn2nc(-c3cccc(Cl)c3)nc2C1)[C@](O)(Cn1cncn1)c1ccc(F)cc1F | 1 µg/mL (≈ 2.06 µM) | 1 µg/mL (≈ 2.06 µM) | 0.125 µg/mL (≈ 0.257 µM) | 64 µg/mL (≈ 132 µM) | 0.25 µg/mL (≈ 0.514 µM) | 2 µg/mL (≈ 4.12 µM) |
| C[C@@H](N1CCn2nc(-c3cccc(C(F)(F)F)c3)nc2C1)[C@](O)(Cn1cncn1)c1ccc(F)cc1F | 0.25 µg/mL (≈ 0.481 µM) | 0.5 µg/mL (≈ 0.963 µM) | 2 µg/mL (≈ 3.85 µM) | 16 µg/mL (≈ 30.8 µM) | 0.5 µg/mL (≈ 0.963 µM) | 2 µg/mL (≈ 3.85 µM) |
